Measurements from ChEMBL document CHEMBL4043299, “Repurposing a Library of Human Cathepsin L Ligands: Identification of Macrocyclic Lactams as Potent Rhodesain and Trypanosoma brucei Inhibitors” (J Med Chem, 2018).
Activity calls are given as the source filed them. No cut-off for these calls is given here.

What was measured:
[1] = molecular target: Rhodesain (Trypanosoma brucei rhodesiense, UniProt Q95PM0); assay: Inhibition of Trypanosoma brucei rhodesiense rhodesain using Cbz-Phe-Arg-AMC as substrate by fluorimetric method
Procedure, shortened: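 Fluorescence-based protease assay. IC50 was converted to Ki by the Cheng-Prusoff equation. Values are the average of two measurements, each run in duplicate.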

[2] = molecular target: Procathepsin L (Homo sapiens, UniProt P07711); assay: Inhibition of human CatL using Cbz-Phe-Arg-AMC as substrate measured over 30 mins by fluorimetric method
[3] = Selectivity index, ratio of Ki for human CatL to Ki for Trypanosoma brucei rhodesiense rhodesain
Procedure, shortened: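 Ki from IC50 via Cheng–Prusoff in fluorescence-based protease assay; index = Ki(hCatL)/Ki(RD); Ki as average of two measurements, each in duplicate.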

[4] = system: Trypanosoma brucei rhodesiense; assay: Antitrypanosomal activity against bloodstream form of Trypanosoma brucei rhodesiense STIB 900 assessed as parasite growth inhibition after 72 hrs by Alamar blue assay; format: functional
Procedure, shortened: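 T. b. rhodesiense STIB900 bloodstream trypomastigotes; cell-growth inhibition read by Alamar blue; IC50 as average of at least 2 measurements.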

[5] = system: L6; assay: Cytotoxicity against rat L6 cells after 72 hrs by Alamar blue assay; format: cell-based
Procedure, shortened: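 Rat skeletal myoblast L6 cells, growth inhibition; IC50 as average of at least 2 measurements.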

[6] = Selectivity index, ratio of IC50 for rat L6 cells to IC50 for bloodstream form of Trypanosoma brucei rhodesiense STIB 900; format: toxicity; conditions: for selectivity ratio: L6 cells, read-out: Ratio IC50
Procedure, shortened: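 Ratio of L6 cell IC50 to T. b. rhodesiense STIB900 trypomastigote IC50.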

[7] = system: Trypanosoma brucei rhodesiense; assay: Antitrypanosomal activity against bloodstream form of Trypanosoma brucei rhodesiense STIB 900 assessed as parasite growth inhibition incubated for 24 to 48 hrs followed by 72 hrs recovery by Alamar blue assay; format: functional
[8] = molecular target: Rhodesain (Trypanosoma brucei rhodesiense) (UniProt Q95PM0); assay: Inhibition of Trypanosoma brucei rhodesiense rhodesain at 20 uM using Cbz-Phe-Arg-AMC as substrate by fluorimetric method relative to control
[9] = system: Trypanosoma brucei rhodesiense; assay: Antitrypanosomal activity against bloodstream form of Trypanosoma brucei rhodesiense STIB 900 infected in NMRI mouse assessed as reduction of parasitemia at 25 mg/kg, ip bid administered for 4 consecutive days starting 3 days post infection measured 24 hrs post last dose; format: functional, organism-based
Procedure, shortened: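 Mice infected with T. b. rhodesiense STIB900 (acute model); dosing from day 3 post-infection on four consecutive days, 25 mg kg⁻¹ i.p. twice daily, 0.1 mL/10 g; three infected-untreated controls; parasitaemia monitored by tail-snip blood smears twice weekly for two weeks, then weekly to day 60; relapse day recorded post-infection.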

[10] = Drug uptake in bloodstream form of Trypanosoma brucei rhodesiense STIB 900 infected NMRI mouse blood at 25 mg/kg, ip bid administered for 4 consecutive days starting 3 days post infection measured at 1 hr post last dose; format: ADME, organism-based; conditions: read-out: Drug uptake
[11] = Drug uptake in bloodstream form of Trypanosoma brucei rhodesiense STIB 900 infected NMRI mouse blood at 25 mg/kg, ip bid administered for 4 consecutive days starting 3 days post infection measured at 4 hrs post last dose; format: ADME, organism-based; conditions: read-out: Drug uptake
[12] = Drug uptake in bloodstream form of Trypanosoma brucei rhodesiense STIB 900 infected NMRI mouse blood at 25 mg/kg, ip bid administered for 4 consecutive days starting 3 days post infection measured at 16 hrs post last dose; format: ADME, organism-based; conditions: read-out: Drug uptake
[13] = system: MDR1; assay: Efflux ratio of permeability across pig LLC-PK1 cells expressing human MDR1 at 1 uM after 3.5 hrs by LC-MS/MS analysis; format: ADME, cell-based, Sus scrofa
Procedure, shortened: (§1)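 Porcine kidney LLC-PK1 cells stably transfected with human ABCB1 (MDR1) or mouse Abcb1a (Mdr1a). Cells were grown with 10% FCS and 100 ng/mL colchicine and seeded on permeable inserts, then assayed on day 4. Compound was added at 1 μM to the apical or basolateral side, and transport was run in both directions in triplicate at 37 °C, 5% CO2. Donor and receiver were sampled at 3.5 h and quantified by LC–MS/MS. Lucifer yellow was used as the monolayer tightness control.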

[14] = system: Mdr1a; assay: Efflux ratio of permeability across pig LLC-PK1 cells expressing mouse Mdr1a at 1 uM after 3.5 hrs by LC-MS/MS analysis; format: ADME, cell-based, Sus scrofa; procedure, shortened: as §1
[15] = system: Trypanosoma brucei brucei; assay: Antitrypanosomal activity against Trypanosoma brucei brucei TC 221 assessed as parasite growth inhibition after 72 hrs by Alamar blue assay; format: functional; conditions: TC 221, 72 h
[16] = Trypanosoma brucei, STIB 900, 72 h

Chain of Rhodesain (Q95PM0 whole entry): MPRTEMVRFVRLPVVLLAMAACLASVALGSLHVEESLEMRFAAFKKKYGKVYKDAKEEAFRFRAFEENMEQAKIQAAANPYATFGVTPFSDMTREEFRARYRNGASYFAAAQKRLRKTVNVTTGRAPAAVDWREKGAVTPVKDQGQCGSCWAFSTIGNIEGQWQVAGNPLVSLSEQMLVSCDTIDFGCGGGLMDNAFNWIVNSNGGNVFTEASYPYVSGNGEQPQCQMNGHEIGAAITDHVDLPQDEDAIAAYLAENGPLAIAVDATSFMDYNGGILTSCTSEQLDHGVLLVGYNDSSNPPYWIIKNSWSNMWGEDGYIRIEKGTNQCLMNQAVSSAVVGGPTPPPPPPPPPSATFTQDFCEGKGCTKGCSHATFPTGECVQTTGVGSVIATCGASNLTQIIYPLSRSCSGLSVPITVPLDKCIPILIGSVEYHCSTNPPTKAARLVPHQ
Chain of Procathepsin L (P07711 whole entry): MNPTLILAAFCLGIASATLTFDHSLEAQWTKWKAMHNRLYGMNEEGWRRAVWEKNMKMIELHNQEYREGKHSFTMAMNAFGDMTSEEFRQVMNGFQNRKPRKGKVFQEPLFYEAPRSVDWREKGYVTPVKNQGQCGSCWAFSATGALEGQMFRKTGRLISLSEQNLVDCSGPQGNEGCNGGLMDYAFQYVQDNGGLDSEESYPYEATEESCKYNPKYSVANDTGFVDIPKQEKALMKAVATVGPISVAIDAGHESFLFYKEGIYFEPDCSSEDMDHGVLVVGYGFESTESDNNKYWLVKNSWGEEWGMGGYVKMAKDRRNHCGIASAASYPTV
Chain of Rhodesain (Trypanosoma brucei rhodesiense) (Q95PM0 1-450): as the sequence (Q95PM0 whole entry) above

SMILES | Ki [1] | Ki [2] | Ratio Ki [3] | IC50 [4, 16] | IC50 ([5]; Rattus norvegicus, L6, 72 h) | selectivity ratio [6] | also measured
Cn1cc(-c2cc3ccc2OCCCCOc2cc(C(F)(F)F)ccc2C(=O)N[C@H](C(=O)NC2(C#N)CC2)C3)cn1 | 870 nM | 676 nM | 0.8 | 19 nM | > 100000 nM |  | 
CC(C)(C)c1cc2nn1CC/C=C/COc1ccc(cc1Cl)C[C@@H](C(=O)NC1(C#N)CC1)NC2=O | 18 nM | 2.3 nM | 0.1 | 0.6 nM | 38500 nM | 64200 | 
N#CC1(NC(=O)[C@@H]2Cc3ccc(c(Cl)c3)OC/C=C/COc3ccccc3C(C(F)(F)F)N2)CC1 (some centres undefined) | 258 nM | 443 nM |  | 9500 nM |  |  | 
N#CC1(NC(=O)[C@@H]2Cc3ccc(c(Cl)c3)OCC#CCOc3c(F)cc(F)cc3C(=O)N2)CC1 (single isomer, unassigned; atropisomer 1) [listing 1 of 2 here] | 80.6 nM | 24.1 nM |  | 8 nM | 45600 nM |  | Ratio IC50 [6]: 5700
N#CC1(NC(=O)[C@@H]2Cc3ccc(c(-c4cc[nH]n4)c3)OCCCCOc3ccccc3C(=O)N2)CC1 | 1090 nM | 1110 nM | 1 | 1230 nM | 86500 nM | 70 | 
N#CC1(NC(=O)[C@@H]2Cc3ccc(c(Cl)c3)OC/C=C/COc3ccc(-c4ccc(F)cc4)cc3C(=O)N2)CC1 (mixture of isomers) | 2 nM | 15.5 nM | 7.8 | 347 nM | 45300 nM | 131 | 
N#CC1(NC(=O)[C@@H]2Cc3ccc(c(Cl)c3)OC/C=C/Cn3cccc(c3=O)C(=O)N2)CC1 | > 20000 nM | > 20000 nM |  | 47800 nM | > 100000 nM |  | 
N#CC1(NC(=O)[C@@H]2Cc3ccc(c(Cl)c3)OC/C=C/CCn3nc(cc3-c3ccccc3)C(=O)N2)CC1 | 5.2 nM | 55.7 nM | 11 | 0.6 nM | 40000 nM | 66700 | 
N#CC1(NC(=O)[C@@H]2Cc3ccc(c(Cl)c3)OC/C=C/COc3cc4ccccc4cc3C(=O)N2)CC1 (mixture of isomers) | 1 nM | 1.2 nM | 1.2 | 0.5 nM | 43800 nM | 87600 | 
N#CC1(NC(=O)[C@@H]2Cc3ccc(c(Cl)c3)OC/C=C/COc3cc(-c4ccc(Cl)nc4)ccc3C(=O)N2)CC1 (mixture of isomers) | 3 nM | 7.3 nM | 2.4 | 338 nM | 6490 nM | 19 | 
CS(=O)(=O)c1ccc2c(c1)C(=O)N[C@H](C(=O)NC1(C#N)CC1)Cc1ccc(c(Cl)c1)OC/C=C/CO2 | 6.1 nM | 3.7 nM | 0.6 | 332 nM | > 100000 nM |  | 
N#CC1(NC(=O)[C@@H]2Cc3ccc(c(I)c3)OCCCCOc3cc(C(F)(F)F)ccc3C(=O)N2)CC1 | 57.4 nM | 5.8 nM | 0.1 | 30 nM | 56800 nM | 1890 | 
N#CC1(NC(=O)[C@@H]2Cc3ccc(c(Cl)c3)OCC#CCOc3c(F)cc(F)cc3C(=O)N2)CC1 (single isomer, unassigned; atropisomer 2) [listing 1 of 2 here] | 4.8 nM | 1.2 nM |  |  |  |  | IC50 [4]: 4 nM; IC50 ([5]; l6): 47100 nM; Ratio IC50 [6]: 11775
Cc1cc2nn1CC/C=C/COc1ccc(cc1Cl)C[C@@H](C(=O)NC1(C#N)CC1)NC2=O (mixture of isomers) | 52.4 nM | 40.3 nM | 0.8 | 6 nM | > 100000 nM |  | 
N#CC1(NC(=O)[C@@H]2Cc3ccc(c(I)c3)OC/C=C/COc3cc(C(F)(F)F)ccc3C(=O)N2)CC1 (mixture of isomers) | 8.7 nM | 5.6 nM | 0.6 | 300 nM | 30200 nM | 101 | 
N#CC1(NC(=O)[C@@H]2Cc3ccc(c(-c4cccnc4)c3)OCCCCOc3cc(C(F)(F)F)ccc3C(=O)N2)CC1 | 751 nM | 824 nM | 1.1 | 18 nM | 72200 nM | 4010 | 
N#CC1(NC(=O)[C@@H]2Cc3ccc(c(Cl)c3)OC/C=C/COc3cc(C(F)(F)F)ccc3C(=O)N2)CC1 | 20.2 nM | 2.4 nM | 0.1 | 2 nM | 37000 nM | 18500 | growth inhibition (GI) [7]: Active
N#CC1(NC(=O)[C@@H]2Cc3ccc(c(-c4cc[nH]n4)c3)OCCCCOc3cc(C(F)(F)F)ccc3C(=O)N2)CC1 |  | 1360 nM |  | 140 nM | > 100000 nM |  | inhibition [8]: 45%
CS(=O)(=O)c1ccc2c(c1)C(=O)N[C@H](C(=O)NC1(C#N)CC1)Cc1ccc(c(Cl)c1)OC[C@H]1O[C@@H]1CO2 (mixture of isomers) | 135 nM | 4.6 nM | 0.03 | 16900 nM | 84700 nM | 5 | 
CSc1ccc2c(c1)C(=O)N[C@H](C(=O)NC1(C#N)CC1)Cc1ccc(c(Cl)c1)OC/C=C/CO2 |  |  |  |  |  |  | Activity [9]: inactive; concentration at 1 h [10]: 951 ng/mL; concentration at 4 h [11]: 66.4 ng/mL; concentration at 16 h [12]: < 10 ng/mL
N#CC1(NC(=O)[C@@H]2Cc3ccc(c(I)c3)OC/C=C/COc3ccccc3C(=O)N2)CC1 | 2.5 nM |  |  |  |  |  | 
N#CC1(NC(=O)[C@@H]2Cc3ccc(c(-c4cccnc4)c3)OCCCCOc3ccccc3C(=O)N2)CC1 | 837 nM | 997 nM | 1.2 | 1930 nM | > 100000 nM |  | 
N#CC1(NC(=O)[C@@H]2Cc3ccc(c(Cl)c3)OCC#CCOc3c(F)cc(F)cc3C(=O)N2)CC1 (single isomer, unassigned; atropisomer 2) [listing 2 of 2 here] |  |  | 0.3 |  |  |  | 
N#CC1(NC(=O)[C@@H]2Cc3ccc(c(-c4cncnc4)c3)OCCCCOc3cc(C(F)(F)F)ccc3C(=O)N2)CC1 | > 20000 nM | 6390 nM |  | 509 nM | > 100000 nM |  | 
N#CC1(NC(=O)[C@@H]2Cc3ccc(c(Cl)c3)OCCCCOc3cc4c(cc3C(=O)N2)CCCC4)CC1 | 26 nM | 3 nM |  |  |  |  | efflux ratio at 3.5 h, 1 µM [13]: 26; efflux ratio at 3.5 h, 1 µM [14]: 38; IC50 [15]: 1 nM
N#CC1(NC(=O)[C@@H]2Cc3ccc(c(Cl)c3)OC/C=C/COc3cc(-c4cnn(C(F)F)c4)ccc3C(=O)N2)CC1 (mixture of isomers) | 5.4 nM | 7.4 nM | 1.4 | 336 nM | 44300 nM | 132 | 
N#CC1(NC(=O)[C@@H]2Cc3ccc(c(Cl)c3)OC/C=C/COc3c(F)cc(F)cc3C(=O)N2)CC1 |  |  |  |  |  |  | growth inhibition (GI) [7]: Active
N#CC1(NC(=O)[C@@H]2Cc3ccc(c(Cl)c3)OCC#CCOc3c(F)cc(F)cc3C(=O)N2)CC1 (single isomer, unassigned; atropisomer 1) [listing 2 of 2 here] |  |  | 0.3 |  |  |  | 
N#CC1(NC(=O)[C@@H]2Cc3ccc(c(Cl)c3)OC/C=C/Cn3c(=O)c(cc4cc(Cl)ccc43)C(=O)N2)CC1 (mixture of isomers) | 299 nM | 274 nM | 0.9 | 8 nM | 16200 nM | 2020 | 
N#CC1(NC(=O)[C@@H]2Cc3ccc(c(Cl)c3)OC/C=C/CCn3nc(cc3C3CC3)C(=O)N2)CC1 | 17.2 nM | 2.5 nM | 0.1 | 5 nM | 60600 nM | 12100 | growth inhibition (GI) [7]: Active
